In ChEMBL document CHEMBL3297648, “Diterpenoids from the Chinese liverwort Heteroscyphus tener and their antiproliferative effects” (J Nat Prod, 2014):
Active and inactive are the calls of the source. The rule behind the calls is not given here.

Experiments:
[1] = tested on: PC-3; assay: Induction of apoptosis in human PC3 cells assessed as necrotic cells at 20 uM after 4 hrs by Annexin V-FITC/propidium iodide staining based flow cytometry (reference value: 0.98%); type: functional
How it was run: (§1)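 Cells seeded in 6-well plates for 24 h, then given 20 μM for the stated times. Cells were trypsinized, PBS-washed, stained with annexin V-FITC/PI, and analysed immediately by flow cytometry. Means ± SD of three independent experiments; Student's t test against untreated control.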

[2] = Decrease in ChK1 protein expression in human PC3 cells at 20 uM after 2 to 48 hrs by western blot analysis; type: functional, cell-based; details: PC-3
How it was run: (§2)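 Cells treated at 20 μM for various times, lysed in RIPA buffer with protease/phosphatase inhibitors, protein quantified by BCA. Equal protein run on 12% SDS-PAGE, transferred to nitrocellulose, blocked 1 h in 5% milk/TBST, primary antibodies overnight at 4 °C, secondary 1:2000 for 45 min, ECL detection on film. GAPDH used as loading control.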

[3] = tested on: DU-145; assay: Induction of apoptosis in human DU145 cells assessed as late apoptotic cells at 20 uM after 8 hrs by Annexin V-FITC/propidium iodide staining based flow cytometry (reference value: 1.53%); type: functional; how it was run: as §1
[4] = tested on: DU-145; assay: Induction of apoptosis in human DU145 cells assessed as late apoptotic cells at 20 uM after 24 hrs by Annexin V-FITC/propidium iodide staining based flow cytometry (reference value: 1.53%); type: functional; how it was run: as §1
[5] = tested on: PC-3; assay: Antiproliferative activity against human PC3 cells assessed as inhibition of cell viability at 20 uM pretreated for 1 hr with 5 mM antioxidant NAC measured after 24 hrs by MTT assay; type: functional, cell-based
[6] = tested on: DU-145; assay: Induction of apoptosis in human DU145 cells assessed as late apoptotic cells at 20 uM after 4 hrs by Annexin V-FITC/propidium iodide staining based flow cytometry (reference value: 1.53%); type: functional; how it was run: as §1
[7] = tested on: DU-145; assay: Cell cycle arrest in human DU145 cells assessed as accumulation at subG1 phase at 10 uM after 24 hrs by propidium iodide staining based flow cytometry (reference value: 0.28%); type: functional
[8] = tested on: DU-145; assay: Antiproliferative activity against human DU145 cells assessed as inhibition of cell viability after 24 hrs by MTT assay; type: functional, cell-based; details: DU-145, 24 h
How it was run: (§3)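 Cells grown to 50–70% confluence (RWPE1 in K-SFM with pituitary extract and EGF; the other lines in RPMI 1640 with 10% FBS), 5% CO2, 37 °C. Treated for 24 h with DMSO vehicle, compounds, or cisplatin as positive control. MTT (5 mg/mL) added for 4 h, formazan dissolved in DMSO, absorbance read at 570 nm. Viability taken relative to untreated cells after blank subtraction, IC50 fitted from % viability, at least three experiments.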

[9] = tested on: DU-145; assay: Cell cycle arrest in human DU145 cells assessed as accumulation at G2/M phase at 20 uM after 24 hrs by propidium iodide staining based flow cytometry (reference value: 10.44%); type: functional
[10] = Cell cycle arrest in human PC3 cells assessed as accumulation at S phase at 10 uM after 24 hrs by propidium iodide staining based flow cytometry (reference value: 22.07%); type: functional; details: PC-3
[11] = tested on: PC-3; assay: Induction of ROS generation in human PC3 cells at 20 uM pretreated for 1 hr with 5 mM antioxidant NAC measured after 24 hrs by DCFH-DA staining based flow cytometry; type: functional, cell-based
How it was run: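 Cells in RPMI 1640 with 10% FBS, 5% CO2, 37 °C, treated at 50−70% confluence (DMSO vehicle). After exposure, cells were loaded with 10 μM DCFH-DA for 30 min at 37 °C, washed, resuspended in PBS, and read at once by flow cytometry. For NAC runs, cells got 5 mM NAC 1 h before compound. ROS reported as ratio relative to untreated control.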

[12] = Decrease in cyclin D1 protein expression in human PC3 cells by western blot analysis; type: functional, cell-based; details: PC-3, TDE = time-dependent effect
How it was run: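 Western blot of cyclin D1, cyclin E, Cdk4 and p21 in PC3 and DU145 lysates. Lysis in RIPA buffer plus protease inhibitors, BCA quantification, 12% SDS-PAGE, nitrocellulose transfer, milk block, primaries overnight at 4 °C, secondary 1:2000 for 45 min, ECL read-out. GAPDH served as loading control.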

[13] = Cell cycle arrest at G0/G1 phase in human PC3 cells after 24 hrs by propidium iodide staining based flow cytometry; type: functional; details: PC-3
[14] = tested on: PC-3; assay: Induction of apoptosis in human PC3 cells assessed as late apoptotic cells at 20 uM after 8 hrs by Annexin V-FITC/propidium iodide staining based flow cytometry (reference value: 7.92%); type: functional; how it was run: as §1
[15] = tested on: DU-145; assay: Cell cycle arrest in human DU145 cells assessed as accumulation at S phase at 10 uM after 24 hrs by propidium iodide staining based flow cytometry (reference value: 25.94%); type: functional
[16] = Cell cycle arrest in human PC3 cells assessed as accumulation at G0/G1 phase at 10 uM after 24 hrs by propidium iodide staining based flow cytometry (reference value: 66.57%); type: functional; details: PC-3
[17] = Antiproliferative activity against human PC3 cells assessed as inhibition of cell viability after 24 hrs by MTT assay; type: functional, cell-based; details: PC-3, 24 h; how it was run: as §3
[18] = Decrease in BRCA1 protein expression in human PC3 cells at 20 uM after 2 to 48 hrs by western blot analysis; type: functional, cell-based; details: PC-3; how it was run: as §2
[19] = Cell cycle arrest in human PC3 cells assessed as accumulation at subG1 phase at 10 uM after 24 hrs by propidium iodide staining based flow cytometry (reference value: 0.13%); type: functional; details: PC-3
[20] = tested on: DU-145; assay: Induction of apoptosis in human DU145 cells assessed as early apoptotic cells at 20 uM after 24 hrs by Annexin V-FITC/propidium iodide staining based flow cytometry (reference value: 1.60%); type: functional; how it was run: as §1
[21] = Antiproliferative activity against human RWPE1 cells assessed as inhibition of cell viability after 24 hrs by MTT assay; type: cell-based; details: RWPE-1, 24 h; how it was run: as §3
[22] = tested on: PC-3; assay: Induction of apoptosis in human PC3 cells assessed as early apoptotic cells at 20 uM after 12 hrs by Annexin V-FITC/propidium iodide staining based flow cytometry (reference value: 0.79%); type: functional; how it was run: as §1
[23] = Decrease in ChK1 protein expression in human DU145 cells at 20 uM after 2 to 48 hrs by western blot analysis; type: functional, cell-based; details: DU-145; how it was run: as §2
[24] = tested on: DU-145; assay: Cell cycle arrest in human DU145 cells assessed as accumulation at G0/G1 phase at 20 uM after 24 hrs by propidium iodide staining based flow cytometry (reference value: 63.34%); type: functional
[25] = tested on: DU-145; assay: Induction of DNA damage in human DU145 cells assessed as gamma-H2AX phosphorylation at ser139 at 20 uM by western blot analysis; type: functional, cell-based; details: TDE = time-dependent effect; how it was run: as §2
[26] = tested on: PC-3; assay: Induction of apoptosis in human PC3 cells assessed as cleaved caspase-3 level at 20 uM after 12 hrs by western blot analysis; type: functional, cell-based
How it was run: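 Cells exposed to 20 μM for the stated times. Lysis in RIPA plus protease inhibitors, BCA protein assay, equal protein on 12% SDS-PAGE, transfer to nitrocellulose. Blocking in 5% milk/TBST 1 h; primary antibodies overnight at 4 °C; secondary 1:2000 for 45 min; ECL detection. GAPDH served as loading control.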

[27] = tested on: DU-145; assay: Cell cycle arrest in human DU145 cells assessed as accumulation at G0/G1 phase at 10 uM after 24 hrs by propidium iodide staining based flow cytometry (reference value: 63.34%); type: functional

In the case of `C=C[C@@](C)(O)CC[C@@H]1C(C)=CC[C@@H]2C(C)(C)CCC[C@@]12C`, the Activity [1] is reported as 2.75%, the inhibition [2] is reported as “Active” and the Activity [3] is reported as 8.94%. The Activity [4] was 15.33%, the inhibition [5] was “inactive” and the Activity [6] was 9.26%. It also gave an Activity [7] of 1.97%, an IC50 [8] of 28.5 µM and an Activity [9] of 12.9%. The Activity [10] was 13.9%, the Activity [11] was “inactive” and the inhibition [12] was “tde”. For the same compound, the Activity [13] was “Dose-dependent effect”, the Activity [14] was 15.29% and the Activity [15] was 21.68%. For the same compound, the Activity [16] was 73%, the IC50 [17] was 26.6 µM and the inhibition [18] was “inactive”. For the same compound, the Activity [19] was 1.94%, the Activity [20] was 7.16% and the IC50 [21] was 81 µM. The Activity [22] was 3.51%, the inhibition [23] was “Active” and the Activity [24] was 75.55%. The Activity [25] was “tde”, the Activity [26] was “Active” and the Activity [27] was 67.97%.
